HCV NS3 hel inh: inhibitors of Hepatitis C virus NS3 helicase; NS3 helicase DNA unwinding, Cy5 molecular beacon fluorescence; inhibition, % at 10.9 µM; 0.56% of 290,000 active; AID 1800;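 active = inhibition above the mean of all tested compounds plus 3 SD, set per campaign, cut at about 35% in these data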
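Control set: DMSO versus 110 µM thioflavine S; Material: NS3 helicase fragment of HCV; Measured by: Cy5 fluorescence at 0 and 60 min, beacon hairpin quenching; Read-out basis: percent inhibition from t60/t0 fluorescence ratio; Times: reaction time 60 min, 25 °C; Repeats: single replicate; Compound dosing: single dose, 10.9 µM nominal final, DMSO 0.8% final.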
eIF4H inh: inhibitors of RNA binding by human eIF4H; Q15056; eIF4H fluorescence polarization binding assay; inhibition, % at 35 µM; 0.94% of 290,000 active; AID 2012;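 note: calls also rest on retests at 20 µM and on dose response follow-up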
HCV core dimer: HCV core protein dimerization inhibition; TR-FRET GST/Flag-core106 dimerization, 1536-well; inhibition, % at 5 µM; 0.33% of 300,000 active;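 active = inhibition above the mean of all tested compounds plus 3 SD, set per screening campaign, cut at about 45% in these data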
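Material: Tagged HCV core106 pair (GST and Flag) | Amount: GST-core106 13.5 nM, Flag-core106 17 nM | Medium: KF-containing HEPES buffer, pH 7.45, DTT, CHAPS, BSA | Reagent: Eu donor and XL665 acceptor anti-tag antibodies | Schedule: 4 h at 22.5 °C | Technique: Time-resolved FRET, ex 340 nm, em 617 and 671 nm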
DNA FID counter: fluorescent intercalator displacement, NS3 helicase counter-screen | 0.17% of 290,000 active | DNA fluorescent intercalator displacement, fluorescence | inhibition, % at 7.9 µM; in the data active = inhibition above about 37%;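 note: higher means more ethidium bromide displaced from hairpin DNA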
PABP1 MLLE inh: inhibitors of microRNA-mediated deadenylation, human PABP1 MLLE binding. P11940. 0.36% of 360,000 active. inhibition, % at 20 µM. GST-MLLE / FITC-PAM2 fluorescence polarization; in the data active = inhibition above about 35%, passing the limit was not always enough
Target sequence (P11940 whole entry, looked up): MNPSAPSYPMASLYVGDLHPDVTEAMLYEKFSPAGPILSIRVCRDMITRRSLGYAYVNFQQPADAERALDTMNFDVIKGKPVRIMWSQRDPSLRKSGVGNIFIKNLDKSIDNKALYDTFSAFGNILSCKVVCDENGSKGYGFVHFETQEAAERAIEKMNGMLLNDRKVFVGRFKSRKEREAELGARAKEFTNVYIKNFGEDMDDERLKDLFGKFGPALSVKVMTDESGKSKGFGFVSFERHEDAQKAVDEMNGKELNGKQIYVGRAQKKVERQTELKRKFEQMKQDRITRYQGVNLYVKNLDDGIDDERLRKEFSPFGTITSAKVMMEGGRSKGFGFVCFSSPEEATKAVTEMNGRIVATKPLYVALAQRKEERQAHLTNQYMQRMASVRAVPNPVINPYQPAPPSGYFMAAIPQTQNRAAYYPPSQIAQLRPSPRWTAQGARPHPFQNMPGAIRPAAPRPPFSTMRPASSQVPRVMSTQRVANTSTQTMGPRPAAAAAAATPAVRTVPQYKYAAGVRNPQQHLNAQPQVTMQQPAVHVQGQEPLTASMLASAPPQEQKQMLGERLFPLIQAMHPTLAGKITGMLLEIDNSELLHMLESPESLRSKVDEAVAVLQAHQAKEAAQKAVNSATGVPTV
PABP polyA inh: PABP-poly(A) binding inhibition. PABP-poly(A) RNA binding, fluorescence polarization. inhibition, % at 35 µM. AID 2014. 1% of 290,000 active. P11940;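 note: calls also rest on retests at 20 µM and on dose response follow-up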
Each line names hits and unclear results; the compound was inactive in the other large screens. Compounds with a hit are over-represented: about 2% of the library has one in this group of screens. Unless noted, the rule behind the calls is not given here.

Cc1ccc(C(=O)NNC(=O)c2ccncc2)cc1C	none
CCCCCCN1C[C@H](O)[C@@H](n2cc(C3CC3)nn2)C[C@@H]1c1ccccc1	none (no result: HCV NS3 hel inh, eIF4H inh, HCV core dimer, DNA FID counter, PABP polyA inh)
CCN=c1scc(-c2ccco2)n1/N=C/c1ccc(OC)c(O)c1	none
CN1CCc2c(sc3c2C(=O)NC(c2ccco2)N3)C1 (stereo unspecified)	none
O=C(CCSc1ccc(Cl)cc1)NC1CCCCC1	none
O=C(NC(=S)Nc1ncccn1)c1ccccc1Cl	PABP1 MLLE inh 41
O=S(=O)(c1ccc2c(c1)C(=NO)c1cc(S(=O)(=O)N3CCCCC3)ccc1-2)N1CCCCC1	HCV core dimer 48
O=C(CN1CCOCC1)N1CCc2ccccc2C(c2ccccc2)C1 (stereo unspecified)	none
CCCn1c(C)nc2c(c1=O)c1nc3ccccc3nc1n2CCC1=CCCCC1	none
C[C@@H]1CN([C@@H](C)CO)C(=O)c2cc(NS(C)(=O)=O)ccc2O[C@@H](C)CCCCO[C@H]1CN(C)Cc1ccc2c(c1)OCO2	none (no result: HCV NS3 hel inh, eIF4H inh, HCV core dimer, DNA FID counter, PABP polyA inh)
CCSc1nc(=O)n(-c2ccccc2)c(C)c1C(C)=O	none
CC1=C(C(=O)N(C(C)C)C(C)C)CC(CC(=O)NC2CCCC2)C(=O)N1Cc1ccc(F)cc1 (stereo unspecified)	none (no result: HCV NS3 hel inh, eIF4H inh, HCV core dimer, DNA FID counter, PABP polyA inh)
Cc1c(C(=O)NCc2ccccc2C(F)(F)F)sc(=O)n1Cc1ccc(Cl)c(Cl)c1	none (no result: HCV NS3 hel inh, eIF4H inh, HCV core dimer, DNA FID counter, PABP polyA inh)
Cc1sc2ncn(CC(=O)NCc3ccco3)c(=O)c2c1-c1ccc(F)cc1	none
Oc1c(Br)cc(/C=N/Nc2ccc(Cl)nn2)cc1Br	none
O=C1NC(=S)S/C1=C\C=C\c1ccc([N+](=O)[O-])o1	eIF4H inh 95, PABP polyA inh 91 (no result: HCV core dimer)
Cc1ccc(N(CC(N)=O)C2SC(=O)N(C)C2=O)cc1 (stereo unspecified)	none
O=C(O)C1=CC(=C(c2ccc(O)c(C(=O)O)c2)c2ccc(O)c(C(=O)O)c2)C=CC1=O	HCV core dimer 77 (no result: HCV NS3 hel inh, eIF4H inh, DNA FID counter, PABP1 MLLE inh, PABP polyA inh)
O=C(O)c1ccccc1N=Nc1ccc(O)cc1	PABP1 MLLE inh 41.4 (no result: HCV NS3 hel inh, eIF4H inh, DNA FID counter, PABP polyA inh)
O=C1/C(=C\c2ccco2)NC(=S)N1c1ccccc1	PABP polyA inh 65
O=C(NC(=S)Nc1ncc(Br)cc1Br)c1ccccc1	none
Cc1cccc(/N=C/c2c(O)cc(C)oc2=O)n1	eIF4H inh 78.2, PABP polyA inh 107.2
Oc1ccccc1N=Cc1ccc[nH]1	eIF4H inh 49, PABP polyA inh 81
O=C(CSc1nc2ccccc2[nH]1)N1CCCCC1	none
Cc1ccc(/C=C/C(=O)Nc2nn[nH]n2)o1	PABP1 MLLE inh 36
CC(C)c1ccc(/C=C/C(=O)Nc2nn[nH]n2)cc1	none (no result: PABP1 MLLE inh)
CC(O)[C@H](NC(=O)C1(c2ccccc2)CCN(C(=O)OC(C)(C)C)CC1)C(=O)O (stereo partly specified)	none
CCC[C@@H](CN[C@@H](CNC)[C@H](C)CC)NCC1CCC(C(C)(C)C)CC1 (stereo partly specified)	DNA FID counter 40
O=C(O)c1cccc(NC(=S)NC(=O)c2cccc(OCc3ccccc3)c2)c1	PABP1 MLLE inh 40
COc1ccccc1CP(=O)(c1ccccc1)c1ccccc1	eIF4H inh active
O=C(Nc1cc([N+](=O)[O-])ccc1N1CCCC1)c1cccs1	none
COc1ccc(/C=C2\Oc3cc(OCC(=O)N4CCC[C@H]4CO)ccc3C2=O)c(OC)c1	PABP polyA inh 17
C#CCOCCOCCOCCNc1nc(N2CCN(C(=O)[C@H]([C@@H](C)CC)n3cc(CCCN=C(N)N)nn3)CC2)nc(N2CCN(C(=O)[C@H]([C@@H](C)CC)n3cc(CCCN=C(N)N)nn3)CC2)n1	DNA FID counter 42.9 (no result: HCV core dimer, PABP1 MLLE inh)
Nc1nnc2cc(F)ccc2n1	none (no result: HCV NS3 hel inh, eIF4H inh, HCV core dimer, DNA FID counter, PABP polyA inh)
O=C(CCCSc1ccc(Cl)cc1)Nc1cc(S(=O)(=O)N2CCOCC2)ccc1O	none (no result: HCV NS3 hel inh, eIF4H inh, HCV core dimer, DNA FID counter, PABP polyA inh)
O=C(c1cc2cc(Cl)ccc2[nH]1)N1CCN(Cc2ccc3c(c2)OCO3)CC1	none
CN(C)c1cc(NC(=O)CNC(C)(C)CC(C)(C)C)c2ccccc2n1	none
Cc1ccc(/C=C/C2=Cc3c(sc(NC(=O)CSc4n[nH]c(N)n4)c3C#N)C(C)(C)C2)o1	HCV NS3 hel inh 45, eIF4H inh inconclusive, HCV core dimer 89, PABP polyA inh inconclusive (no result: PABP1 MLLE inh)
CN(C)N=C1c2cc(S(=O)(=O)N3CCOCC3)ccc2-c2ccc(S(=O)(=O)N3CCOCC3)cc21	none
O=C(NCCc1ccccc1)C1CCC(CNS(=O)(=O)c2ccc(F)cc2)CC1 (stereo unspecified)	none
CC1(C(=O)NS(=O)(=O)c2cccc(C#N)c2)CCN1C(=O)c1ccc(C2CCCCC2)cc1 (stereo unspecified)	none (no result: HCV NS3 hel inh, eIF4H inh, HCV core dimer, DNA FID counter, PABP polyA inh)
Cc1ccc(-n2nc3ccc(NC(=S)NC(=O)/C=C/c4ccco4)cc3n2)cc1	PABP polyA inh active
COc1ccc(O)c(/C=N/NC(=S)Nc2cccnc2)c1	PABP1 MLLE inh 41
COc1cccc2sc3ccc(NCc4ccc5c(c4)OCO5)cc3c(=O)c12	eIF4H inh 52
CC(=O)c1cccc(NC(=S)NC(=O)c2ccccc2Br)c1	PABP1 MLLE inh 36
CC1(C)CCCC2(C)C(OCCO)=CC(=O)C=C12 (stereo unspecified)	none (no result: HCV NS3 hel inh, eIF4H inh, HCV core dimer, DNA FID counter, PABP polyA inh)
CC(=O)Nc1ccc(NC(=O)CCC(=O)OCC(=O)c2ccc(C)c([N+](=O)[O-])c2)cc1	none
C/C(=N\NC(=O)c1cc(O)ccc1O)c1cccc(NC(=O)c2cccc(Cl)c2)c1	eIF4H inh 85.0, PABP polyA inh 28.9
Cc1ccc(CN2CC(C(=O)NNC(=O)c3ccc(F)cc3)CC2=O)cc1 (stereo unspecified)	none (no result: HCV NS3 hel inh, eIF4H inh, HCV core dimer, DNA FID counter, PABP polyA inh)
CCOc1cc(C(=O)OCC(=O)NCc2ccco2)cc(OCC)c1OCC	HCV core dimer 52
C1CCC(c2nn3c(-c4n[nH]c5c4CCC5)nnc3s2)CC1	HCV core dimer 50.9
Cc1cccc(Cc2cnc(NC(=O)CN3C(=O)/C(=C/c4ccccc4)SC3=S)s2)c1	HCV core dimer 62
CCC(C)Nc1nnnc2c1sc1nc3c(cc12)COC(C)(C)C3 (stereo unspecified)	eIF4H inh 85.3
CCc1nn2c(=O)cc(COC(=O)c3ccc(SC)cc3OC)nc2s1	none (no result: HCV NS3 hel inh, eIF4H inh, HCV core dimer, DNA FID counter, PABP polyA inh)
O=C(/C=C/c1ccc2ccccc2n1)c1cc(Cl)ccc1O	PABP polyA inh 51.0
